Tests used:
[1] = Solubility at 22 degC in culture medium in presence of 5% fetal calf serum; format: physicochemical
Outline: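 Solubility of the HCl salts is determined in culture medium containing 5% fetal calf serum at 22 °C.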

[2] = system: HT-29; assay: Metabolic stability in human HT-29 multicellular layer assessed as apparent first-order rate constant under anoxic condition; format: ADME, cell-based
Outline: (§1)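 Stirred single-cell suspensions of anoxic HT29 cells are exposed for 3 h at a drug concentration giving roughly one log kill by 1 h. Clonogenic survival is followed, and extracellular drug is monitored by HPLC. Concentration-time data are fitted for the apparent first-order metabolic rate constant k_met, scaled to MCL cell density. CT₁₀ and M₁₀ (drug metabolized at 10% survival) are interpolated from the fitted PK/PD model.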

[3] = system: HT-29; assay: Drug metabolism in human HT-29 cells assessed as amount of drug metabolized for one log of cell kill at their CT10 concentration for 1 hr; format: ADME, cell-based; conditions: ht-29, 1 h; outline: as §1
[4] = system: HT-29; assay: Hypoxic cytotoxicity ratio, ratio of aerobic IC50 to anoxic IC50 for human HT-29 cells; format: functional
[5] = system: SiHa; assay: Cytotoxicity against human SiHa cells after 4 hrs under strict hypoxic condition; format: functional, cell-based; conditions: Homo sapiens, SiHa, 4 h
[6] = system: HT-29; assay: Cytotoxicity against human HT-29 cells assessed as AUC-time curve providing 10% surviving fraction by clonogenic assay; format: functional
[7] = system: HT-29; assay: Cytotoxicity against human HT-29 cells after 4 hrs under strict hypoxic condition; format: functional, cell-based; conditions: Homo sapiens, HT-29, 4 h
[8] = system: SiHa; assay: Hypoxic cytotoxicity ratio, ratio of aerobic IC50 to anoxic IC50 for human SiHa cells; format: functional
[9] = culture medium with 5% fetal calf serum, read-out: solubility

Structure (SMILES)	solubility [1, 9] [mM]	Activity [2] [min⁻¹]	Activity [3] [µM]	Ratio IC50 [4]	IC50 [5] [µM]	Activity [6] [µM·h]	IC50 [7] [µM]	Ratio IC50 [8]	solubility ([1]; serum) [mM]	Activity ([3]; 1 h) [µM]
CC1Cc2cc3c(cc2C1)[n+]([O-])c(CCCN1CCOCC1)n[n+]3[O-] (stereo not given)	36	0.96	2059							
[O-][n+]1nc(NCCCN2CCOCC2)[n+]([O-])c2cc3c(cc21)CCC3	48	0.19	1715	20	8.8	76.2	21.4	44		
[O-][n+]1nc(NCCCN2CCOCC2)[n+]([O-])c2cc3c(cc21)OCC3	> 49	0.2	2660	8	3.4	116	22	28		
CCc1n[n+]([O-])c2cc3c(cc2[n+]1[O-])CC(CO)C3 (stereo not given)	5	0.47	2096	45	6.5	49.7	17	48		
CCCN(CCC)CCNc1n[n+]([O-])c2c3c(ccc2[n+]1[O-])CCC3	40	0.73	5626	7	3.3	66.3	12.4	23		
[O-][n+]1nc(CCCN2CCOCC2)[n+]([O-])c2cc3c(cc21)CC(CO)C3 (stereo not given)	48	0.9	2533	121	1.8	24.4	2.4	206		
[O-][n+]1nc(NCCN2CCCCC2)[n+]([O-])c2ccc3c(c21)CCC3	36	1.6	5022	53	1	27.2	4.9	51		
CCN(CC)CCNc1n[n+]([O-])c2cc3c(cc2[n+]1[O-])CCC3	48	1.08	4521	61	1.1	36.3	4.1	133		
CN(C)CCNc1n[n+]([O-])c2c3c(ccc2[n+]1[O-])CCCC3	47	1.78	4223	18	1	19.5	3.4	64		
CCN(CC)CCNc1n[n+]([O-])c2cc3c(cc2[n+]1[O-])OCC3	47	0.26	1718	113	3.4	58	10	122		
CCNc1n[n+]([O-])c2cc3c(cc2[n+]1[O-])CN(C)CC3	> 47			59	1.1		2.6	100		
Nc1n[n+]([O-])c2cc3c(cc2[n+]1[O-])CCC3	3	0.47	7735	27	8.3	106	15.2	31		
CCc1n[n+]([O-])c2cc3c(cc2[n+]1[O-])CC(CCN1CCOCC1)C3 (stereo not given)	> 51	0.54	984	36	1.3	15.8	3.6	84		
CCN(CC)CCNc1n[n+]([O-])c2c3c(ccc2[n+]1[O-])CCC3	> 49	0.97	3806	17	0.9	35.1	4.2	64		
CCNc1n[n+]([O-])c2cc3c(cc2[n+]1[O-])CC(N(C)C)C3 (stereo not given)	46									
[O-][n+]1nc(NCCCN2CCOCC2)[n+]([O-])c2ccc3c(c21)CCC3	46	0.2	4108	24	13.9	176.4	38	33		
CN(C)CCNc1n[n+]([O-])c2cc3c(cc2[n+]1[O-])OCO3		0.87							> 50	4310
CN(C)CCNc1n[n+]([O-])c2cc3c(cc2[n+]1[O-])OCC3	49	0.6	3000	46	1.9	43.3	5.2	128		
CN(C)CCNc1n[n+]([O-])c2cc3c(cc2[n+]1[O-])CCCCC3	> 53	1.52	5404	54	1.2	30.6	5.2	88		
CCc1n[n+]([O-])c2cc3c(cc2[n+]1[O-])CC(CN1CCOCC1)C3 (stereo not given)	43	0.54	1544	31	2.4	24.1	4.8	62		
[O-][n+]1nc(NCCCN2CCOCC2)[n+]([O-])c2cc3c(cc21)CCO3	46	0.23	2155	6	29	82.1	49	14		
CC1Cc2cc3c(cc2C1)[n+]([O-])c(CCCO)n[n+]3[O-] (stereo not given)	10	0.24	2394	80	8	85.3	13	104		
Nc1n[n+]([O-])c2cc3c(cc2[n+]1[O-])OCC3	0.1			4	23		117			
CCc1n[n+]([O-])c2cc3c(cc2[n+]1[O-])CC(CCO)C3 (stereo not given)	2	0.54	2641	102	2.9	41.3	7.7	86		
CCN1Cc2cc3c(cc2C1)[n+]([O-])c(N)n[n+]3[O-]	6	2.2	2022		0.8	8.1	1.5	80		
CCc1n[n+]([O-])c2cc3c(cc2[n+]1[O-])CN(C)CC3	> 47			2	3.1		13.1	6		
